Legend:
Format in all cases: functional
[1] = target: Nitric oxide synthase, inducible (Homo sapiens) (UniProt P35228); experiment: NO releasing ability of compound measured through formation of nitrite using iNOS (nitric oxide synthases)
Procedure, shortened: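 Purified iNOS (0.5 unit) incubated with 1 mM substrate in 50 mM HEPES pH 7.4 with 100 µM NADPH, 4 µM FAD, 4 µM FMN, 6 µM BH4, 400 µM DTT, SOD, catalase and 1 mM magnesium acetate; shaken at 37 °C. Quenched with ethanol for ≥1 h at room temperature, then Griess reagent; A548 converted via NaNO2 calibration in enzyme-free mixtures.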

[2] = target: Nitric oxide synthase 1 (Rattus norvegicus) (UniProt P29476); experiment: NO releasing ability of compound measured through formation of nitrite using nNOS (nitric oxide synthases)
Procedure, shortened: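 Purified nNOS (0.5 unit) incubated with 1 mM substrate in 50 mM HEPES pH 7.4, 500 µL final volume. Mix held 100 µM NADPH, 4 µM FAD, 4 µM FMN, 6 µM BH4, 400 µM DTT, SOD, catalase, 1 mM CaCl2 and 10 µg/mL CaM; shaken at 37 °C. Ethanol quench, then Griess nitrite read at 548 nm against NaNO2 calibration without enzyme. L-arginine as control.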

[3] = target: Nitric oxide synthase 1 (Homo sapiens) (UniProt P29475); experiment: NO releasing ability of compound measured through formation of nitrite using neuronal nitric oxide synthase
Procedure, shortened: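 Incubation with nNOS (0.5 unit) in 50 mM HEPES pH 7.4 at 37 °C, shaken. Mixture: 1 mM substrate, 100 µM NADPH, 4 µM FAD, 4 µM FMN, 6 µM BH4, 400 µM DTT, 100 units SOD, 50 units catalase, 1 mM CaCl2, 10 µg/mL calmodulin. Quenched with ethanol, ≥1 h at room temperature, then Griess reagent, A548. Nitrite is quantified against NaNO2 standards made in enzyme-free mixtures. L-arginine is the reference substrate.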

[4] = Effect of incubation conditions on the formation of NO2 from the oxidation of compound in the presence of BH4
Procedure, shortened: (§1)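 Base NOS reaction varied by component: 1 mM substrate, 50 mM HEPES pH 7.4, 100 µM NADPH, 4 µM FAD, 4 µM FMN, 6 µM BH4, 400 µM DTT, SOD, catalase, 0.5 unit NOS, shaken at 37 °C for the indicated time. Nitrite determined by Griess reaction after ethanol quench, absorbance 548 nm, with NaNO2 calibration curves lacking enzyme.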

[5] = Effect of incubation conditions on the formation of NO2 from the oxidation of compound in the presence of NADPH; procedure, shortened: as §1
[6] = Effect of incubation conditions on the formation of NO2 from the oxidation of compound in the presence of NO2-L-Arg; procedure, shortened: as §1
[7] = Effect of incubation conditions on the formation of NO2 from the oxidation of compound in the presence of complete system; procedure, shortened: as §1
[8] = Effect of incubation conditions on the formation of NO2 from the oxidation of compound in the presence of nNOS; procedure, shortened: as §1

Sequence of Nitric oxide synthase, inducible (Homo sapiens) (P35228 whole entry): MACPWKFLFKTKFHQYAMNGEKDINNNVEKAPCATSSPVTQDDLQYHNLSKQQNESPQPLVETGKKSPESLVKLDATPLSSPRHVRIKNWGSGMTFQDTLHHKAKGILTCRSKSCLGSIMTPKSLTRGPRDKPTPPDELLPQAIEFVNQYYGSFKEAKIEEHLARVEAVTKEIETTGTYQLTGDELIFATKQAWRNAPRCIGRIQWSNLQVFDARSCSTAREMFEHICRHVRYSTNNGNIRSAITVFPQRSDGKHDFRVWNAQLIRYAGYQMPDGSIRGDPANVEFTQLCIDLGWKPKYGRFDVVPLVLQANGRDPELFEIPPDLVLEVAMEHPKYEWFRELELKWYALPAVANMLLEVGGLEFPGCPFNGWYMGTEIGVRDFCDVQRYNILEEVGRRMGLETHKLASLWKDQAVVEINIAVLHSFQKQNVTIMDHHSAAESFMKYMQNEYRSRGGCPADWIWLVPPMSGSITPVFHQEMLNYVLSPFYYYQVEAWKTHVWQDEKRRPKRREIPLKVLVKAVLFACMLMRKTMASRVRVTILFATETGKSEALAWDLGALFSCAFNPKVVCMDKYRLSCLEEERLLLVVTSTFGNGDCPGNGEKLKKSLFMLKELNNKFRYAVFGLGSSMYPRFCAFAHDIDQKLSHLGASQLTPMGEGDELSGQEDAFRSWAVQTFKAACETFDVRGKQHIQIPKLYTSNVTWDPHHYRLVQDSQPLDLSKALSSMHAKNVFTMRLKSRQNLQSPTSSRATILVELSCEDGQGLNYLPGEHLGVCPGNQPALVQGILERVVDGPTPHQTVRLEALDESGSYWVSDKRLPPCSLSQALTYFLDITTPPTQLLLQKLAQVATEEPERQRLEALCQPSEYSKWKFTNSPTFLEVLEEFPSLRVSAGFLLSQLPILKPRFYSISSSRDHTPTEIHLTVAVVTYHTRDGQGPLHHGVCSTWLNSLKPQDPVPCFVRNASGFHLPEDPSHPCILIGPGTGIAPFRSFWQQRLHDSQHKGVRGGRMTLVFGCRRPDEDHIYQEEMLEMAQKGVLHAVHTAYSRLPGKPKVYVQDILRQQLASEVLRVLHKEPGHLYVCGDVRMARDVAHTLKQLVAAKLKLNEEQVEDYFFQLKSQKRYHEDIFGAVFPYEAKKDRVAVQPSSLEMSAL
Sequence of Nitric oxide synthase 1 (Rattus norvegicus) (P29476 whole entry): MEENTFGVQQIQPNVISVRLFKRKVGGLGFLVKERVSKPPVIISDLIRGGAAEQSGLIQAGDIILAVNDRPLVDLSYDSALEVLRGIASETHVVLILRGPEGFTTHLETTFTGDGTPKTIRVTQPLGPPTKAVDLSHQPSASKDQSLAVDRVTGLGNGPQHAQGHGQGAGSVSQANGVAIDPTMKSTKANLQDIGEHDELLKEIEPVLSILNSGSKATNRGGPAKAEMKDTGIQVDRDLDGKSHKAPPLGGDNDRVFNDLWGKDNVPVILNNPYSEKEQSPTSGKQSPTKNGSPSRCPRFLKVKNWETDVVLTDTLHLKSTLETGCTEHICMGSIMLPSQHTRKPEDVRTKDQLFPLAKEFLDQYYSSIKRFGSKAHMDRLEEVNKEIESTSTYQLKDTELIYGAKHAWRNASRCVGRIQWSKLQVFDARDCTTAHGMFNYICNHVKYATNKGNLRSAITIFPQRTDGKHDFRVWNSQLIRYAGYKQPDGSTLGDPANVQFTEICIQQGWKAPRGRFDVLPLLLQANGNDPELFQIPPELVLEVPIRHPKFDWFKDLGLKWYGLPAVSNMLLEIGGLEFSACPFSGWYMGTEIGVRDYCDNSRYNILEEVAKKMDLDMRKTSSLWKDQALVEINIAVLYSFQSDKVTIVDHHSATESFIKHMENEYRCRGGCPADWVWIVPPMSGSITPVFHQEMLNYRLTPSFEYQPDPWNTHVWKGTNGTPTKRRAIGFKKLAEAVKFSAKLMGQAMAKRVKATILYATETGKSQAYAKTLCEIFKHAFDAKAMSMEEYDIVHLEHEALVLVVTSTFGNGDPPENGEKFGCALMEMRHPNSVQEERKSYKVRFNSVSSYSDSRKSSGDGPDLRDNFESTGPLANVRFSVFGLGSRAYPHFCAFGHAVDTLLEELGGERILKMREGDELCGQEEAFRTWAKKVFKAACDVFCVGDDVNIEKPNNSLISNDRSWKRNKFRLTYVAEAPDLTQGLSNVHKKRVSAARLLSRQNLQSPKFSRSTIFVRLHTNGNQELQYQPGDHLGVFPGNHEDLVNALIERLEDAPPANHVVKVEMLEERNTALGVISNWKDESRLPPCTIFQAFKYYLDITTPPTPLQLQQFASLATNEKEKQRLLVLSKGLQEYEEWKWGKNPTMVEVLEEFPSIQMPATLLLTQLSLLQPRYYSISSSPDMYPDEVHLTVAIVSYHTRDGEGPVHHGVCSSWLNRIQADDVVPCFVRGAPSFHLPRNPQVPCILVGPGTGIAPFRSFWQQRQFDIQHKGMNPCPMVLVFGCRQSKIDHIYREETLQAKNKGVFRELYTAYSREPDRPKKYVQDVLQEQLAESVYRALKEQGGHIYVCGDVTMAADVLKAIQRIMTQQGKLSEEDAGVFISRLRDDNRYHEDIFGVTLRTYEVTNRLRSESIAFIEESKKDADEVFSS
Sequence of Nitric oxide synthase 1 (Homo sapiens) (P29475 whole entry): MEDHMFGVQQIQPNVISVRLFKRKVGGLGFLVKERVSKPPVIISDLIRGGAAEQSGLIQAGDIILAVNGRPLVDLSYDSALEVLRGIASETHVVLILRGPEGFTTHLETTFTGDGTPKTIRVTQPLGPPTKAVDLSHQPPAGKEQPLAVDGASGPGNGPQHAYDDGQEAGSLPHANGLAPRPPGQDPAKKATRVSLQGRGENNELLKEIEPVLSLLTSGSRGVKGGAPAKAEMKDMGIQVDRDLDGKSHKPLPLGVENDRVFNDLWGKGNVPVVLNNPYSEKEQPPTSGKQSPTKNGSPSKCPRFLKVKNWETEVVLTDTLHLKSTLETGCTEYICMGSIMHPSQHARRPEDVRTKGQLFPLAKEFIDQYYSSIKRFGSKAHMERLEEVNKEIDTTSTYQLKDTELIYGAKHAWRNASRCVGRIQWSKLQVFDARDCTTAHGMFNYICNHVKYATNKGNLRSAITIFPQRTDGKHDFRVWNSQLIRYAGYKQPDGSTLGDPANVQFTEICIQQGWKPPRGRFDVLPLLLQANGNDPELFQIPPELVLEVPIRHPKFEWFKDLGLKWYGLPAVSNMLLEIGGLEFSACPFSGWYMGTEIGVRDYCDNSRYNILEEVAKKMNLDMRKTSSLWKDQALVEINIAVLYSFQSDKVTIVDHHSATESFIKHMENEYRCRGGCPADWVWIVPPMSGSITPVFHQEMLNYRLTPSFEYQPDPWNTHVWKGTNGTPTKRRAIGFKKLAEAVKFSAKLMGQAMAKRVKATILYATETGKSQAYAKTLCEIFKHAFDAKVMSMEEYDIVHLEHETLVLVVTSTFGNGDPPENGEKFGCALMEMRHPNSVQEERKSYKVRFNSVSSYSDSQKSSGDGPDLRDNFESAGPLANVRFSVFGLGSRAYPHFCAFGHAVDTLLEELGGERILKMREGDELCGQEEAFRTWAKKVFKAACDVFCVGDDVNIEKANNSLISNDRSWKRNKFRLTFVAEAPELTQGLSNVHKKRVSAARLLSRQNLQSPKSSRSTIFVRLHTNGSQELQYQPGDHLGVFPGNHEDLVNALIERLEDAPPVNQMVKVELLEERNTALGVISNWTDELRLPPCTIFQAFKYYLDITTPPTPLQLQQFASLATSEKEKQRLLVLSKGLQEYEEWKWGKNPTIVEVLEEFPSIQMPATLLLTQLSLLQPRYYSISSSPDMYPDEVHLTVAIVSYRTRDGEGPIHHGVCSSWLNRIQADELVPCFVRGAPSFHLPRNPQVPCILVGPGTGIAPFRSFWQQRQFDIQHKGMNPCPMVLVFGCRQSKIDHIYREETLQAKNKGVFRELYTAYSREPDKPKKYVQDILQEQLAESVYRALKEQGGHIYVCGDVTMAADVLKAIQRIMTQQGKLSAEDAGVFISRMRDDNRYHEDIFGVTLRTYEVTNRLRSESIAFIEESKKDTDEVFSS

| Structure (SMILES) | Activity [1] [µM] | Activity [2] [µM] | further results |
| --- | --- | --- | --- |
| N=C(N)NCC1COC2(CCCCC2)O1 (stereo not drawn) | < 0.1 | < 0.1 | – |
| N=C(N)NCCN1CCCCCCC1 | < 0.1 | < 0.1 | – |
| N=C(N)NCC1COc2ccccc2O1 (stereo not drawn) | < 0.1 | < 0.1 | – |
| N/C(=N/CC1COc2ccccc2O1)NO (stereo not drawn) | 0.9 | 0.8 | – |
| N/C(=N\O)NCCN1CCCCCCC1 | 0.2 | 0.3 | – |
| N=C(N)NCCC[C@H](N)C(=O)O | – | – | Activity [3]: 14.5 µM |
| N/C(=N/CC1COC2(CCCCC2)O1)NO (stereo not drawn) | 1.6 | 1.2 | residual activity [4]: 30%; residual activity [5]: 18%; residual activity [6]: 50%; residual activity [7]: 100%; residual activity [8]: < 2% |
